Data set [1] deals with IMR-32. As to the kind of experiment: Cytotoxicity against human IMR32 cells assessed as cell viability after 48 hrs by MTT assay. The format is functional, cell-based. The gist of the method:
(§1)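 MTT viability assay in neuroblastoma lines (IMR-32, SK-N-SH, NB-39) and normal cells (NHDF, HUVEC). Cells were exposed to the indicated concentrations of compound or DMSO vehicle for 48 h. Survival is expressed relative to the vehicle control as mean ± SEM, n = 3.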
For orientation: Formazan colour is commonly taken as a measure of viable cells.

Data set [2] deals with HUVEC. The data set is described as follows: Cytotoxicity against human HUVEC cells assessed as cell viability after 48 hrs by MTT assay. The format is cell-based. A digest of the protocol: as §1
For data set [3], the system named is NB39. The data set is described as follows: Cytotoxicity against human NB39 cells assessed as cell viability after 48 hrs by MTT assay. The format is functional, cell-based. The gist of the method:
as §1

The test system of data set [4] is NHDF. The data set is described as follows: Cytotoxicity against human NHDF cells assessed as cell viability after 48 hrs by MTT assay. The format is cell-based. A digest of the protocol: as §1
Data set [5] concerns SK-N-SH. As to the kind of experiment: Cytotoxicity against human SK-N-SH cells assessed as cell viability after 48 hrs by MTT assay. The data set is classed as functional, cell-based. The gist of the method:
as §1

In data set [6] the test system is SK-N-SH. The data set is described as follows: Cytotoxicity against human SK-N-SH cells assessed as cell viability up to 40 uM after 48 hrs by MTT assay. The format is functional, cell-based. The gist of the method:
as §1

Data set [7] concerns IMR-32. The data set is described as follows: Cytotoxicity against human IMR32 cells assessed as cell viability up to 40 uM after 48 hrs by MTT assay. The format is functional, cell-based. A digest of the protocol:
as §1

Data set [8] has as its system NHDF. The data set is described as follows: (§2) Cytotoxicity against human NHDF cells assessed as cell viability up to 40 uM after 48 hrs by MTT assay. The data set is classed as cell-based. Particulars: nhdf, 48 h. The gist of the method: as §1
For data set [9], the system named is HUVEC. As to the kind of experiment: (§3) Cytotoxicity against human HUVEC cells assessed as cell viability up to 40 uM after 48 hrs by MTT assay. The format is cell-based. The settings on record: huvec, 48 h. A digest of the protocol:
as §1

The test system of data set [10] is NB39. As to the kind of experiment: Cytotoxicity against human NB39 cells assessed as cell viability up to 40 uM after 48 hrs by MTT assay. The format is functional, cell-based. The gist of the method:
as §1

Data set [11] in a line: as §2. The data set is classed as cell-based. The settings on record: NHDF cells, read-out: Activity. A digest of the protocol: as §1
Data set [12] is described as follows: as §3. The data set is classed as cell-based. The settings on record: HUVEC cells, read-out: Activity. The gist of the method:
as §1

For data set [13], the system named is IMR-32. As to the kind of experiment: Cytotoxicity against human IMR32 cells assessed as cell survival at 100 uM. The format is functional. The settings on record: read-out: Activity. A digest of the protocol:
as §1

The subject of data set [14] is IMR-32. As to the kind of experiment: Induction of apoptosis in human IMR32 cells assessed as cellular shrinkage at 1 x 10^-6 to 1 x 10^-4 M after 24 hrs using Hoechst 33342 staining by fluorescent microscopic analysis. The format is functional, cell-based. The gist of the method: (§4)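 IMR-32 cells were exposed to compound (1 × 10⁻⁶–1 × 10⁻⁴ M) or cisplatin (1 × 10⁻⁴ M) for 24 h, then stained with Hoechst 33342. Phase-contrast and fluorescence microscopy were used to assess nuclear morphology (shrinkage, chromatin condensation, fragmented nuclei).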

A short description of data set [15]: Cytotoxicity against human HUVEC cells assessed as cell survival at 100 uM. The format is cell-based. Particulars: read-out: Activity. The gist of the method: as §1
The nature of data set [16]: Cytotoxicity against human NB39 cells assessed as cell survival at 100 uM. The format is functional. Particulars: read-out: Activity. The gist of the method:
as §1

The test system of data set [17] is SK-N-SH. The data set is described as follows: Cytotoxicity against human SK-N-SH cells assessed as cell survival at 100 uM. The format is functional. Particulars: read-out: Activity. The gist of the method: as §1
Data set [18] relates to IMR-32. The data set is described as follows: Induction of apoptosis human IMR32 cells assessed as increase in early apoptotic cells at 100 uM after 48 hrs using annexin V-propidium iodide staining by flow cytometry. The data set is classed as functional, cell-based. The gist of the method:
(§5)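 IMR-32 cells were treated with compound at 100 μM or DMSO vehicle for 48 h; untreated cells served as the normal group. Cells were double-stained with Annexin V-Alexa Fluor 488 and propidium iodide and analysed by flow cytometry. Early apoptosis was read as Annexin+/PI− and late apoptosis as Annexin+/PI+. Groups were compared with one-way ANOVA and Bonferroni post hoc test versus vehicle.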

For data set [19], the system named is IMR-32. As to the kind of experiment: Induction of apoptosis in human IMR32 cells assessed as appearance of fragmented nuclei at 1 x 10^-6 to 1 x 10^-4 M after 24 hrs using Hoechst 33342 staining by fluorescent microscopic analysis. The format is functional, cell-based. The gist of the method:
as §4

For data set [20], the system named is IMR-32. The data set is described as follows: Induction of apoptosis in human IMR32 cells assessed as chromatin condensation at 1 x 10^-6 to 1 x 10^-4 M after 24 hrs using Hoechst 33342 staining by fluorescent microscopic analysis. The format is functional, cell-based. A digest of the protocol:
as §4

Data set [21] deals with IMR-32. As to the kind of experiment: Induction of apoptosis human IMR32 cells assessed as increase in late apoptotic cells at 100 uM after 48 hrs using annexin V-propidium iodide staining by flow cytometry. The format is functional, cell-based. A digest of the protocol: as §5
(In general: Flow cytometry measures light scatter and fluorescence of single cells or particles in a stream.)

The nature of data set [22]: Cytotoxicity against human NHDF cells assessed as cell survival at 100 uM. The format is cell-based. The settings on record: read-out: Activity. The gist of the method:
as §1

Active and inactive are the calls of the source. The calls are words filed in the database; no cut-off is given here.

As to `O=C1C(c2c(O)[nH]c3ccc(Br)cc23)=Nc2ccccc21`, the outcome in [1], in data set [3] and in data set [5] was inactive. For the same compound, the Activity entry in data set [2] and in [4] was “Non-toxic” each time.
`O=Nc1c(-c2c(O)[nH]c3ccccc23)[nH]c2ccccc12` [INDIRUBIN-3-MONOXIME]: the result in [1], in data set [3] and in [5] was Active. For the same compound, the Activity entry in data set [2] was “Non-toxic”.
As to `O=C1C(c2c(O)[nH]c3ccccc23)=Nc2ccc(Br)cc21`, the result in data set [1], in data set [3] and in data set [5] was inactive. For the same compound, the Activity result in data set [2] and in data set [4] was “Non-toxic” throughout.
As to `O=C1C(c2c(O)[nH]c3c(Br)cccc23)=Nc2ccccc21`, the outcome in data set [1], in data set [3] and in data set [5] was inactive. The Activity result in data set [2] and in [4] was “Non-toxic” in each case.
In the case of `COc1ccc2c(c1)C(=N\O)/C(=C1/C(=O)Nc3ccccc31)N2`, the result in [1], in data set [3] and in data set [5] was inactive. For the same compound, the Activity entry in data set [2] and in [4] was “Non-toxic” throughout.
Take `COc1ccc2[nH]c(O)c(C3=Nc4ccccc4C3=O)c2c1`: the result in data set [1], in [3] and in data set [5] was Active. Also, the Activity entry in data set [2] and in [4] was “Toxic” each time.
Consider `COc1ccc2c(c1)NC(=O)/C2=C1\Nc2ccccc2C1=O`, for which the outcome in data set [6], in data set [7] and in data set [10] was inactive. For the same compound, the Activity result in data set [8] and in data set [9] was “Non-toxic” throughout.
With `COc1ccc2c(c1)N/C(=C1\C(=O)Nc3ccccc31)C2=O`, the result in [1], in data set [3] and in [5] was Active. Besides, the viability at 48 h in data set [11] was 82%; in data set [12] it was 60%.
`O=C1Nc2cc(Br)ccc2/C1=C1/Nc2ccccc2/C1=N\O`: the result in data set [1], in [3] and in data set [5] was Active.
As to `COc1ccc2c(c1)/C(=C1/Nc3ccccc3/C1=N\O)C(=O)N2`, the outcome in data set [1], in data set [3] and in data set [5] was Active.
As to `O=C1C(c2c(O)[nH]c3ccccc23)=Nc2cc(Br)ccc21`, the outcome in [1], in data set [3] and in data set [5] was inactive. Further, the Activity result in data set [2] and in data set [4] was “Non-toxic” throughout.
As to `COc1ccc2c(c1)C(=O)C(c1c(O)[nH]c3ccccc13)=N2`, the outcome in data set [1], in data set [14], in data set [3], in data set [18], in data set [19] and in [20] was Active. For the same compound, the outcome in data set [5] and in [21] was Active. Moreover, the viability at 100 µM in data set [13] was 10%; in data set [15] it was 40%; in data set [16] it was 10%; in data set [17] it was 10%; in data set [22], 80%. The Activity result in [2] and in [4] was “Non-toxic” in each case.
Take `COc1ccc2c(c1)NC(=O)/C2=C1\Nc2ccccc2\C1=N/O`: the outcome in data set [1], in data set [3] and in [5] was Active. Moreover, the Activity entry in data set [2] and in [4] was “Non-toxic” each time.
As to `COc1cccc2c1NC(=O)/C2=C1\Nc2ccccc2C1=O`, the result in data set [6], in [7] and in data set [10] was inactive. Moreover, the Activity entry in data set [8] and in data set [9] was “Non-toxic” each time.
Turning to `O=C1C(c2c(O)[nH]c3cc(Br)ccc23)=Nc2ccccc21`, the result in data set [1], in data set [3] and in [5] was inactive. Further, the Activity entry in data set [2] and in data set [4] was “Non-toxic” each time.
In the case of `CCc1ccc2c(c1)C(=O)/C(=C1/C(=O)Nc3ccccc31)N2`, the result in data set [6], in [7] and in [10] was inactive. Besides, the Activity entry in [8] and in [9] was “Non-toxic” in each case.
Turning to `COc1cccc2c1NC(=O)/C2=C1\Nc2ccccc2\C1=N/O`, the outcome in [1], in data set [3] and in data set [5] was Active.
In the case of `O=C1Nc2ccccc2/C1=C1/Nc2ccccc2C1=O` [INDIRUBIN], the outcome in data set [6], in [7] and in [10] was inactive. For the same compound, the Activity entry in [8] and in data set [9] was “Non-toxic” each time.
For the compound `Cc1ccc2c(c1)C(=O)C(c1c(O)[nH]c3ccccc13)=N2`, the result in data set [6], in [7] and in data set [10] was inactive. Moreover, the Activity entry in data set [8] and in data set [9] was “Non-toxic” in each case.

Source of the values: ChEMBL document CHEMBL1828596, “Synthesis of methoxy- and bromo-substituted indirubins and their activities on apoptosis induction in human neuroblastoma cells” (Bioorg Med Chem Lett, 2011).
